Results collected from several papers.
Target: Receptor-interacting serine/threonine-protein kinase 1 (RIPK1, Homo sapiens, UniProt Q13546)
Tested at: 1 µM
Sequence (Q13546 1-671, as in one of the studies): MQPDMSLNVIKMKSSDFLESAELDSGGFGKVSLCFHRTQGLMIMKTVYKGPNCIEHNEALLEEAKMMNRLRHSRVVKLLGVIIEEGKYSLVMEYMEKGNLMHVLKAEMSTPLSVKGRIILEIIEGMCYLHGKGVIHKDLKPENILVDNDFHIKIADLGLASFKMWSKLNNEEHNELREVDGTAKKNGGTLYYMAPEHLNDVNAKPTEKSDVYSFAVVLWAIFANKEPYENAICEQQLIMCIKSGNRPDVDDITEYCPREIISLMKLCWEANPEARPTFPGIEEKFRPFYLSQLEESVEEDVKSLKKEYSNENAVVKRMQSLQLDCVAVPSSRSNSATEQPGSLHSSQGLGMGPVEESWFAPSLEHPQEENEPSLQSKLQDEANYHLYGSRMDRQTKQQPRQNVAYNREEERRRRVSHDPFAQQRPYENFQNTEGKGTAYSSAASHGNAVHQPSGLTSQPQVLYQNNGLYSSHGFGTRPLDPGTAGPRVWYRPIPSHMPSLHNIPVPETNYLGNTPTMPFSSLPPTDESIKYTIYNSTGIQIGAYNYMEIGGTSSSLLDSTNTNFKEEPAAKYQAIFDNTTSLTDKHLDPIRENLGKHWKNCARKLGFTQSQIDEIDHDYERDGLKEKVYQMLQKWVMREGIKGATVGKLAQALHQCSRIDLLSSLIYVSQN

Compound	test	remaining binding [%]
CCc1ccccc1C(=O)Nc1n[nH]c2c(C)c(F)c(C3C(C#N)=C(C)N(C)C(C)=C3C#N)cc12	cell-free assay, competition with immobilised ligand	100
CNC(=O)[C@@H]1CC[C@@H](n2c(-c3ccc4cnccc4c3)nc3ccc(C(=O)NCc4cccc(C(N)=O)c4)cc32)C1	binding, competition with immobilised ligand	100
O=C(c1ccc(Nc2ncc(Cl)c(-c3ccc(Cl)s3)n2)cc1)N1CCC(N2CCCC2)CC1	binding, competition with immobilised ligand	0.5
COc1ccnn2ncc(-c3ccnc(N(C)C)n3)c12	binding	96
CCC(=O)N[C@H]1CC[C@@H](C(=O)N(C)c2ccc(-c3nc4ccccc4o3)cc2)C1	cell-free assay, competition with immobilised ligand	100
O=C(Nc1c[nH]nc1C(=O)NC1CCNCC1)c1cc(F)cc(F)c1	binding, competition with immobilised ligand	100
CCCOc1ccc([C@@H]2[C@@H](C(=O)O)[C@H](c3ccc4c(c3)OCO4)CN2CC(=O)Nc2c(CC)cccc2CC)cc1	cell-free assay, competition with immobilised ligand	55
CN(c1nccc(-c2cnn3ncccc23)n1)C1CC1	binding	100
O=C(NCCCN1CCOCC1)c1ccc(Nc2nccc(-c3cc4ccccc4s3)n2)cc1	binding, competition with immobilised ligand	65
O=C1CCc2cc(Nc3cc(OC4CCOCC4)c([N+](=O)[O-])cc3Cl)ccc2N1	cell-free assay, competition with immobilised ligand	100
N[C@@H]1CCN(c2nccc(-c3cnn4ncccc34)n2)C1	binding	100
C=CC(=O)N1CCC(C(=O)NCC(=O)N2CCN(c3nc(-c4cnc(N)nc4C(F)F)nc(N4CCOCC4)n3)CC2)CC1	binding, competition with immobilised ligand	100
COc1cnc(Nc2cccc(S(N)(=O)=O)c2)nc1N1CCN(c2ccccc2)C(=O)C1	binding, competition with immobilised ligand	100
Cc1cnn2ncc(-c3ccnc(N(C)C)n3)c2c1	binding	100
O=C(N1CCS(=O)(=O)CC1)N1C[C@H](c2ccc(OC(F)(F)F)cc2)C[C@H](c2nc(C3CC3)no2)C1	cell-free assay, competition with immobilised ligand	100
O=C(c1ccc(Nc2ncc(Cl)c(-c3cc4ccccc4s3)n2)cc1)N1CCC(N2CCCC2)CC1	binding, competition with immobilised ligand	2.5
O=C(Nc1ccc(Oc2ccc(F)cc2)cc1)N1CCc2ncccc2[C@H]1c1ccc(F)cc1	cell-free assay, competition with immobilised ligand	100
CN(C)c1nccc(-c2cnn3ncccc23)n1	binding	98
